Measurements published in ChEMBL document CHEMBL1127082, “3,4-Dihydroxychalcones as potent 5-lipoxygenase and cyclooxygenase inhibitors” (J Med Chem, 1993).

How the values were obtained:
Rattus norvegicus = species: Rattus norvegicus; test: Inhibition of lipid peroxidation in rat liver microsomes at 1 uM; assay type: functional
[1] = biological target: Prostaglandin G/H synthase 1 (Ovis aries) (UniProt P05979); test: Inhibition of Prostaglandin G/H synthase activity in sheep seminal vesicle was determined; design: concentration or dose not given beside the values; details: concentration not given here
[2] = Inhibition of Prostaglandin G/H synthase activity in sheep seminal vesicle was determined; assay type: tissue-based, Ovis aries
Procedure, shortened: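 Sheep seminal vesicle microsomes (32 μg protein) were incubated with [14C]arachidonic acid (0.1 μCi/mL) in pH 7.4 phosphate buffer containing glutathione, epinephrine and EDTA for 10 min at 37 °C. Substrate was removed by two hexane/EtOAc extractions, and aqueous-phase radioactivity was counted by scintillation.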

[3] = biological target: T1, Polyunsaturated fatty acid 5-lipoxygenase (Rattus norvegicus, UniProt P12527); test: In vitro inhibition against 5-lipoxygenase in RBL-1 cells was determined; assay type: cell-based
T1 sequence (P12527 whole entry): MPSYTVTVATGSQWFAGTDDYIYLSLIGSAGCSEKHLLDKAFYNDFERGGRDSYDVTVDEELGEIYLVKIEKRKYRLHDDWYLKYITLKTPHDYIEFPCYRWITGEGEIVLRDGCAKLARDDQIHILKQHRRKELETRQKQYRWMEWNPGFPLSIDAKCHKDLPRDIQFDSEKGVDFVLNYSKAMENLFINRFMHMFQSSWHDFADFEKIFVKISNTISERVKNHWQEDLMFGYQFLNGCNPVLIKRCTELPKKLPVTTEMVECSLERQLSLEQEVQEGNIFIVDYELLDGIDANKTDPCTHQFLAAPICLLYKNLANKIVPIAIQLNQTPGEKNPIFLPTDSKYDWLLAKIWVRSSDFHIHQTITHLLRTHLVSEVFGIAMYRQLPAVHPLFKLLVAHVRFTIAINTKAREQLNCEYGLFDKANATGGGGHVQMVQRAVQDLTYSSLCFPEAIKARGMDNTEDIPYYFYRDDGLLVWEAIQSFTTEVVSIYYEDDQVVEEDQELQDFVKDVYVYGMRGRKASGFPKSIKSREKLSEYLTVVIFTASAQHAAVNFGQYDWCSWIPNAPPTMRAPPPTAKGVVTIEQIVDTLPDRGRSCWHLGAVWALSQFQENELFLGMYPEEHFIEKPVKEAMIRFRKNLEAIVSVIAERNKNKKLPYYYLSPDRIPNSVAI

[4] = biological target: Prostaglandin G/H synthase 1 (Ovis aries) (UniProt P05979); test: Inhibition of Prostaglandin G/H synthase activity in sheep seminal vesicle was determined at 100 uM
Mus musculus = test: Inhibition of arachidonic acid induced mouse ear edema at 30 ug/ear; assay type: functional
Procedure, shortened: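 Male ICR mice (25–28 g), 4–8 per group, received the compound topically in acetone, then 1 mg arachidonic acid on the inner surface of one ear. After 1 h, swelling was taken as the weight difference between challenged and unchallenged ears. Inhibition = (C−T)/C × 100; mean ± SE; Student's t test.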

[5] = biological target: Prostaglandin G/H synthase 1 (Ovis aries) (UniProt P05979); test: Inhibition of Prostaglandin G/H synthase activity in sheep seminal vesicle was determined 100 uM
[6] = biological target: T2, Polyunsaturated fatty acid 5-lipoxygenase (Rattus norvegicus) (UniProt P12527); test: In vitro inhibition against 5-lipoxygenase in RBL-1 cells was determined at 10e-4 M; assay type: cell-based
T2 sequence (whole entry): T1 sequence (P12527 whole entry)
Procedure, shortened: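 RBL-1 cells grown in RPMI-1640 with 10% heat-inactivated newborn calf serum at 37 °C in 5% CO2, harvested in growth phase, suspended in 50 mM phosphate buffer pH 7.4 (0.25 M sucrose, 1 mM EDTA, 2 mM glutathione) and stored at -70 °C. Homogenate (5 × 10⁶ cells), 2 mM CaCl2 and 0.66 mM arachidonic acid incubated 3 min at 37 °C. MeOH stop, 5-HETE by HPLC at 235 nm. Percent inhibition versus control at 10⁻⁴ M, mean of two determinations.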

[7] = biological target: Prostaglandin G/H synthase 1 (Ovis aries) (UniProt P05979); test: Inhibition of Prostaglandin G/H synthase activity in sheep seminal vesicle was determined 100 uM; remark: listed apart in the source
[8] = biological target: T2, Polyunsaturated fatty acid 5-lipoxygenase (Rattus norvegicus); test: In vitro inhibition against 5-lipoxygenase in RBL-1 cells was determinedb at 100 uM; assay type: cell-based
Procedure, shortened: (§1)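 Single-concentration test at 100 μM, given as percent inhibition versus control, average of two determinations. RBL-1 cell homogenate (5 × 10⁶ cells) with 2 mM CaCl2 and 0.66 mM arachidonic acid, pH 7.4 phosphate buffer, 3 min at 37 °C. 5-HETE was measured by HPLC absorbance at 235 nm.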

[9] = biological target: Cyclooxygenase (Homo sapiens) (UniProt P35354+P23219); test: Inhibition of Prostaglandin G/H synthase activity in sheep seminal vesicle was determined 10E-4 […]; assay type: tissue-based; details: Ovis aries, target entry is the homologue from another species
[10] = biological target: T2, Polyunsaturated fatty acid 5-lipoxygenase (Rattus norvegicus); test: In vitro inhibition against 5-lipoxygenase in RBL-1 cells was determined at 100 uM; assay type: cell-based; procedure, shortened: as §1

Prostaglandin G/H synthase 1 (Ovis aries), sequence (P05979 whole entry, looked up): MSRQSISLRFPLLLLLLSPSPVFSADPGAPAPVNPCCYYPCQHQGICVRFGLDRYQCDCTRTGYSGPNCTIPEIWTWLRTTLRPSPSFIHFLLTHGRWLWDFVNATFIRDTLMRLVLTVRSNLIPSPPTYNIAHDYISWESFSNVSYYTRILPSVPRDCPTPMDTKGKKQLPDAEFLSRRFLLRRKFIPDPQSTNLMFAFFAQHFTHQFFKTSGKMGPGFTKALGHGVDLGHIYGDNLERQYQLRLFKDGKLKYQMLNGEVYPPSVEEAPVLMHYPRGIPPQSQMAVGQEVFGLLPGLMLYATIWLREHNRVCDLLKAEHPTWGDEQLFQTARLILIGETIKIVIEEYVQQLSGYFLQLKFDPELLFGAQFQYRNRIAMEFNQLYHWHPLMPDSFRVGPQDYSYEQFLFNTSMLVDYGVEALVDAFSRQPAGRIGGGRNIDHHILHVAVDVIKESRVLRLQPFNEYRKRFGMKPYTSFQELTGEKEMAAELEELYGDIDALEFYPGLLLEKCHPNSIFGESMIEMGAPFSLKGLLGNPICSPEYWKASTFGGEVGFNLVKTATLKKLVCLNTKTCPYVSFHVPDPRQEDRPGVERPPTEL

Structure (SMILES) | IC50 [2] [µM] | IC50 [3] [µM] | other results
O=C(/C=C/c1ccc(O)cc1)c1c(O)cc(O)cc1O |  |  | inhibition (Rattus norvegicus): 8%; inhibition [1]: 3.1%
O=C(/C=C/c1ccc(O)cc1)c1ccccc1O | 390 |  | inhibition (Rattus norvegicus): 6%
CC(C)Oc1ccc(C(=O)/C=C/c2ccc(O)c(O)c2)cc1 |  | 0.041 | inhibition [4]: 11%
CCOc1ccc(OC)cc1C(=O)/C=C/c1ccc(O)c(O)c1 | 2 | 0.027 | 
COc1ccc2c(c1)c(CC(=O)O)c(C)n2C(=O)c1ccc(Cl)cc1 [INDOMETHACIN] | 0.8 |  | Inhibition (Mus musculus): 4.8%
O=C(/C=C/c1ccc(O)c(O)c1)c1ccc(Cl)cc1 | 1400 | 0.0085 | 
O=C(/C=C/c1ccc(O)c(O)c1)c1ccccc1O |  | 0.023 | inhibition (Rattus norvegicus): 45%; IC50 [5]: 44 µM
O=C(/C=C/c1ccc(O)c(O)c1)c1ccccc1 | 34 | 0.043 | inhibition (Rattus norvegicus): 44%
CCCCOc1ccc(O)c(C(=O)/C=C/c2ccc(O)c(O)c2)c1 |  | 1 | Inhibition (Mus musculus): 33%; inhibition [4]: 4.2%
Cc1ccc(O)c(C(=O)/C=C/c2ccc(O)c(O)c2)c1 | 120 | 0.039 | 
O=C(/C=C/c1ccc(O)c(O)c1)c1ccc(O)cc1O [BUTEIN] |  | 0.0046 | inhibition (Rattus norvegicus): 40%; IC50 [5]: 120 µM
COc1ccc(C)cc1C(=O)/C=C/c1ccc(O)c(O)c1 | 30 | 0.024 | Inhibition (Mus musculus): 47%
CC(C)c1ccc(O)c(C(=O)/C=C/c2ccc(O)c(O)c2)c1 | 37 | 0.004 | Inhibition (Mus musculus): 16%
COc1ccc(OC(C)C)cc1C(=O)/C=C/c1ccc(O)c(O)c1 | 60 | 0.014 | Inhibition (Mus musculus): 34%
COc1cccc(OC)c1C(=O)/C=C/c1ccc(O)c(O)c1 |  | 0.37 | inhibition [4]: 15%
O=C(O)c1ccccc1Nc1cccc(C(F)(F)F)c1 [FLUFENAMIC ACID] | 19 |  | inhibition [6]: -0.1%
O=C(/C=C/c1ccccc1)c1ccc(O)cc1O [2',4'-DIHYDROXYCHALCONE] | 280 |  | inhibition (Rattus norvegicus): 5%
O=C(/C=C/c1ccc(O)cc1)c1ccc(O)cc1O [ISOLIQUIRITIGENIN] |  | 35 | inhibition (Rattus norvegicus): 9%
O=C(/C=C/c1ccc(O)c(O)c1)c1c(O)cc(O)cc1O [3,4,2',4',6'-PENTAHYDROXYCHALCONE] |  | 0.14 | inhibition (Rattus norvegicus): 18%; inhibition [7]: 11%

Structure (SMILES) | IC50 [2] [µM] | IC50 [3] [µM] | other results
COc1cc(/C=C/C(=O)c2ccccc2O)ccc1O |  |  | inhibition (Rattus norvegicus): 14%; IC50 [5]: 63 µM
COc1cc(C(=O)/C=C/c2ccc(O)c(O)c2)cc(OC)c1OC |  | 0.016 | inhibition [4]: 13%
CCOc1ccc(OCC)c(C(=O)/C=C/c2ccc(O)c(O)c2)c1 | 24 | 0.0024 | Inhibition (Mus musculus): -18%
CCOc1ccc(O)c(C(=O)/C=C/c2ccc(O)c(O)c2)c1 | 130 | 0.0053 | Inhibition (Mus musculus): 42%
COc1ccc(C(=O)/C=C/c2ccc(O)c(OC)c2)cc1 |  | 12 | inhibition (Rattus norvegicus): 2.3%; inhibition [1]: -7.3%
O=C(/C=C/c1ccc(O)c(O)c1)c1ccccc1Cl |  | 0.092 | IC50 [5]: 71 µM
COc1ccccc1C(=O)/C=C/c1ccc(O)c(O)c1 | 13 | 0.027 | 
COc1ccc(C(=O)/C=C/c2ccc(O)c(O)c2)c(OC)c1 | 160 | 0.01 | 
Oc1c(Cc2ccccc2)ccc2ccccc12 | 24 | 0.0069 | Inhibition (Mus musculus): 67%
CN1C(C(=O)Nc2ccccn2)=C(O)c2ccccc2S1(=O)=O [PIROXICAM] | 460 |  | inhibition [6]: 19%
O=C(/C=C/c1ccc(O)c(O)c1)c1ccc([N+](=O)[O-])cc1 |  | 0.023 | inhibition [1]: 5%
CCOc1ccc(OC)c(C(=O)/C=C/c2ccc(O)c(O)c2)c1 | 26 | 0.0038 | 
Cc1cccc(C(=O)/C=C/c2ccc(O)c(O)c2)c1 | 71 | 0.027 | 
O=C(/C=C/c1ccccc1)c1ccc(O)cc1 |  |  | inhibition (Rattus norvegicus): 5%; inhibition [7]: 20%
COc1ccc(C(=O)/C=C/c2ccc(O)c(O)c2)c(O)c1 [CALYTHROPSIN] | 65 |  | 
COc1cccc(C(=O)/C=C/c2ccc(O)c(O)c2)c1 | 15 | 0.0065 | 
COc1cc(C(=O)/C=C/c2ccc(O)c(O)c2)ccc1O |  | 0.009 | inhibition [4]: 14%
O=C(/C=C/c1ccc(O)c(O)c1)c1ccccc1C(F)(F)F | 230 | 0.058 | 
O=C(/C=C/c1ccc(O)c(O)c1)c1cc(O)ccc1O | 170 | 0.064 | 

Structure (SMILES) | IC50 [2] [µM] | IC50 [3] [µM] | other results
Cc1cc(C)c(C(=O)/C=C/c2ccc(O)c(O)c2)c(C)c1 | 280 | 0.4 | 
O=C(/C=C/c1ccc(O)c(O)c1)c1ccc(O)cc1 | 320 |  | inhibition (Rattus norvegicus): 36%
COc1ccc(/C=C/C(=O)c2ccccc2O)cc1O |  |  | inhibition (Rattus norvegicus): 11%; inhibition [1]: 8.6%; inhibition [8]: -4.5%
Cc1ccc(C(=O)/C=C/c2ccc(O)c(O)c2)c(C)c1 | 41 | 0.017 | 
O=C1CCN(c2ccccc2)N1 [PHENIDONE] | 80 |  | Inhibition (Mus musculus): 24.6%
O=c1c(O)c(-c2ccc(O)c(O)c2)oc2cc(O)cc(O)c12 |  |  | inhibition [9]: 13%
Cc1ccc(C)c(C(=O)/C=C/c2ccc(O)c(O)c2)c1 | 44 | 0.016 | 
COc1ccc(C(=O)/C=C/c2ccc(O)c(O)c2)cc1 | 490 | 0.02 | 
CN(C)c1cccc(C(=O)/C=C/c2ccc(O)c(O)c2)c1 | 41 | 0.0098 | 
O=C(/C=C/c1ccccc1)c1ccccc1O |  |  | inhibition (Rattus norvegicus): 6%; inhibition [7]: 13%; inhibition [10]: 19%
O=C(/C=C/c1ccccc1)c1c(O)cc(O)cc1O [2',4',6-TRIHYDROXYCHALCONE] |  |  | inhibition (Rattus norvegicus): 9%; inhibition [1]: 6.9%
Cc1ccc(C(=O)/C=C/c2ccc(O)c(O)c2)cc1 | 210 | 0.076 | 
COc1ccc(OC)c(C(=O)/C=C/c2ccc(O)c(O)c2)c1 | 9.2 |  | 
CN(C)c1ccc(C(=O)/C=C/c2ccc(O)c(O)c2)cc1 | 810 | 0.0047 | 
COc1ccc(C(=O)/C=C/c2ccc(O)c(O)c2)cc1OC | 140 | 0.018 | 
O=C(/C=C/c1ccc(O)c(O)c1)c1cccc(O)c1 | 140 | 0.0042 | inhibition (Rattus norvegicus): 24%
CC(Cc1ccc(O)c(O)c1)C(C)Cc1ccc(O)c(O)c1 (stereo not given) [NORDIHYDROGUAIARETIC ACID] | 210 |  | 
CC(C)Oc1ccc(O)c(C(=O)/C=C/c2ccc(O)c(O)c2)c1 | 140 | 0.011 | 
COc1cc(/C=C/C(=O)c2ccc(Cl)cc2)ccc1O | 41 | 8.9 | 
